This is an account of results in article PMC3288656 (Biochemical pharmacology, 2012).

Assay [1] addresses T1, CB1Rs (Mus musculus, UniProt P47746). The experiment in a line: [35S]GTPγS binding assay. The format is biochemical. The following applies: for [35S]GTPγS Binding Emax: concentration-effect curves, mouse brain homogenates, n=3–4; for intrinsic activity at CB1Rs: conclusion from [35S]GTPγS binding data. On the technique in general: Binding of GTPγS marks nucleotide exchange on a G protein.

Assay [2] deals with core body temperature (hypothermia). The experiment in a line: Cannabinoid tetrad: core body temperature by biotelemetry. Type of assay: in vivo, NIH Swiss mice. The following applies: for minimum core body temperature recorded / time to maximal core body temperature reduction (Tmax): 10 mg/kg, i.p.
The subject of a further assay is locomotor activity. The experiment in a line: Cannabinoid tetrad: locomotor activity by biotelemetry. The format is in vivo, NIH Swiss mice. To be noted: for locomotor activity: mice. The procedure, abridged:
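Abdominal biotelemetry probes were implanted in male NIH Swiss mice under ketamine 100 mg/kg plus xylazine 10 mg/kg i.p., with at least 7 days recovery. Mice were housed singly, acclimated at least 2 h, and gave at least 1 h of baseline. They were then dosed i.p. in 1:1:18 ethanol:emulphor:saline (10 mL/kg) and moved to a fresh-bedding cage. Activity was logged every 5 min for at least 10 h. Groups of 5 or 6.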

The test system of another assay is analgesia (tail flick). The experiment in a line: Cannabinoid tetrad: analgesia, tail-flick latency. The format is in vivo, NIH Swiss mice. The procedure, abridged:
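Male NIH Swiss mice (~25–30 g, drug-naïve, groups of 5 or 6) received i.p. test compound in ethanol:emulphor:saline 1:1:18 at 10 mL/kg. Radiant-heat tail flick used sensitivity 150 and light intensity 369, calibrated so untreated mice respond in 2–4 s, with a 10 s cutoff. The photobeam break stopped the timer. One trial per mouse at 0, 10, 30 and 60 min post-dose.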
(In hot-plate and tail-flick tests a longer latency is read as antinociception.)

The test system of another assay is catalepsy. The experiment in a line: Cannabinoid tetrad: catalepsy, horizontal bar test. Type of assay: in vivo, NIH Swiss mice. The procedure, abridged: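 Catalepsy was measured as time on a horizontal bar in male NIH Swiss mice (groups of 5 or 6, drug-naïve). Dosing was i.p. in 1:1:18 ethanol:emulphor:saline (10 mL/kg). The steel bar was 0.5 cm in diameter and sat 4.0 cm above a platform. Forelimbs went on the bar and hindlimbs on the platform in a rearing posture. Timing ran until both paws left the bar, maximum 30 s. Single trial per time point at 0, 10, 30 and 60 min.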

Assay [3] has as its target T1, CB1Rs. The experiment in a line: Competition receptor binding with [3H]CP-55,940 in mouse brain homogenates.
Where [4] appears, read: drug 10 μM (receptor-saturating).
Where [5] appears, read: M4 10 mg/kg i.p. + JWH-018 3 mg/kg i.p. vs JWH-018 alone.
The mark [6] stands for this setting: drug 1 μM co-incubated with CB1R antagonist O-2050 1 μM.
Setting [7] is: 10 mg/kg, i.p., relative to vehicle.
[8] abbreviates: JWH-018 3 mg/kg i.p. alone, mice.

“And” between values parts separate entries of the source, which are not always exact repeats. Identical values can stand only once. Marks after values point to notes of the source that are not given here.

T1 sequence (P47746 whole entry): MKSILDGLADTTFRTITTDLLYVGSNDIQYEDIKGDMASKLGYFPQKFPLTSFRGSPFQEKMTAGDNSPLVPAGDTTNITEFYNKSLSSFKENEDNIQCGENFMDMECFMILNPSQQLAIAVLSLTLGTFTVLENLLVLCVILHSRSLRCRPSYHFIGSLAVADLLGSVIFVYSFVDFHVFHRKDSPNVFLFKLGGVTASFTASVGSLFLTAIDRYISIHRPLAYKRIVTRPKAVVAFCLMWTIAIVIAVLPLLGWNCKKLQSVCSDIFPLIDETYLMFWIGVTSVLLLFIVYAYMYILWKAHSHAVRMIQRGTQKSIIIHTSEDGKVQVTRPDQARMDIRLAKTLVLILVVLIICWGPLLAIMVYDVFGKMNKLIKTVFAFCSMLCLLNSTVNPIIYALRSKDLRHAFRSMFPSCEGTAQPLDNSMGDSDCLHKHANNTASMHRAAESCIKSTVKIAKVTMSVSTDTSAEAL

With `CCCCCCC(C)(C)c1ccc([C@@H]2C[C@H](O)CC[C@H]2CCCO)c(O)c1` [CP-55,940, reference compound], on CB1Rs [1], the “[35S]GTPγS Binding Emax” value was 0.26 ± 0.01 ^a pmole/mg and the “intrinsic activity at CB1Rs” value is listed as “full CB1R agonists”. At CB1Rs [1] (drug 100 nM), the “[35S]GTPγS Binding” value came out at 0.20 ± 0.04 pmol/mg. The “[35S]GTPγS Binding + O-2050 (1 μM)” value at CB1Rs [1] (drug 100 nM co-incubated with CB1R antagonist O-2050 1 μM) came out at 0.06 ± 0.03 pmol/mg. For the same compound, at CB1Rs [1] (setting [4]), the “[35S]GTPγS Binding” value was 0.32 ± 0.02 pmole/mg and 0.32 ± 0.02 ^c, pmole/mg.
`CCCCn1cc(C(=O)c2cccc3ccccc23)c2cccc(O)c21` [M4]: the “antagonism of CB1R agonists and inverse agonists in [35S]GTPγS binding” value on CB1Rs [1] (M4 10 μM with 100 nM CP, 1 μM JWH-018, 500 nM JWH-073, 10 μM Rimonabant or AM251) was “significantly antagonized”. The same compound returned a Schild plot slope on CB1Rs [1] (M4 against JWH-018) of 0.97. The “effect on basal [35S]GTPγS binding” value on CB1Rs [1] (M4 alone, 0.1 nM to 10 μM) was “neither significantly increased”. On CB1Rs [1], the “intrinsic activity at CB1Rs” value is reported as “lacks significant intrinsic activity”. The “JWH-018-induced hypothermia, area under the curve 0–500 minutes” value in assay [2] (M4 10 mg/kg i.p. + JWH-018 3 mg/kg i.p. vs JWH-018 alone, n=5) was “significantly attenuated hypothermia”. In addition, the “change in body temperature” value in assay [2] (M4 10 mg/kg i.p. alone, mice) is on record as “no significant change in body temperature”. The “core body temperature minimum, JWH-018-induced hypothermia with M4” value in assay [2] (M4 10 mg/kg i.p. co-administered with JWH-018 3 mg/kg i.p., mice) is 33.09 +/− 0.70 °C. Moreover, in the assay on locomotor activity (setting [5]), the “antagonism of JWH-018-induced locomotor suppression” value is “no difference”. Besides, in the assay with analgesia (tail flick) (setting [5]), the “antagonism of JWH-018-induced analgesia” value is “no difference”. The “antagonism of JWH-018-induced catalepsy” value in the assay on catalepsy (setting [5]) is “no difference”.
For `O=C(O)CCCn1cc(C(=O)c2cccc3ccccc23)c2ccccc21` [M6, 4-(3-(1-naphthoyl)-1H-indole-1-yl)-1-butanoic acid], on CB1Rs [3] (concentrations as high as 10 μM, n=3), the “displacement of [3H]CP-55,940 specific binding” value is given as “less than 10%”.
For `CCCCn1cc(C(=O)c2cccc3ccccc23)c2ccccc21` [JWH-073, (1-butyl-1H-indole-3-yl)-1-naphthalenyl-methanone, reference compound], at CB1Rs [1], the “[35S]GTPγS Binding Emax” value is 0.27 ± 0.01 ^a pmole/mg and the “intrinsic activity at CB1Rs” value is listed as “full CB1R agonists”. Further, on CB1Rs [1] (drug 1 μM), the “[35S]GTPγS Binding” value was determined as 0.27 ± 0.04 pmol/mg. The “[35S]GTPγS Binding + O-2050 (1 μM)” value on CB1Rs [1] (setting [6]) worked out at 0.07 ± 0.02 pmol/mg. Moreover, the “[35S]GTPγS Binding” value at CB1Rs [1] (setting [4]) was 0.28 ± 0.03 pmole/mg and 0.28 ± 0.03 ^c pmole/mg. Further, in assay [2] (mice), the “minimum core body temperature recorded” value was determined as 29.74 ± 1.44 °C and the “time to maximal core body temperature reduction (Tmax)” value was determined as 54.17 ± 5.23 min. In the assay on locomotor activity (setting [7]), the locomotor activity result is on record as “locomotor suppression”.
For the compound `O=C(c1cccc2ccccc12)c1cn(CCCCO)c2ccccc12` [M5, 1-(4-hydroxybutyl-1H-indole-3-yl)(naphthalen-1-yl)-methanone], the “intrinsic activity at CB1Rs” value on CB1Rs [1] is listed as “partial agonist activity”. Further, the “[35S]GTPγS Binding” value at CB1Rs [1] (drug 1 μM) is 0.12 ± 0.00 pmol/mg; on CB1Rs [1] (setting [4]), 0.16 ± 0.02 pmole/mg and 0.16 ± 0.02 ^a pmole/mg. In addition, the “[35S]GTPγS Binding + O-2050 (1 μM)” value at CB1Rs [1] (setting [6]) was 0.05 ± 0.01 pmol/mg.
As for `CCCCn1cc(C(=O)c2cccc3ccccc23)c2c(O)cccc21` [M1], on CB1Rs [1], the “[35S]GTPγS Binding Emax” value is 0.14 ± 0.01 ^b pmole/mg and the “intrinsic activity at CB1Rs” value was “partial agonist activity”. Further, the “[35S]GTPγS Binding” value on CB1Rs [1] (drug 1 μM) came to 0.17 ± 0.01 pmol/mg. On CB1Rs [1] (setting [6]), the “[35S]GTPγS Binding + O-2050 (1 μM)” value was determined as 0.07 ± 0.01 pmol/mg. For the same compound, the “[35S]GTPγS Binding” value at CB1Rs [1] (setting [4]) was 0.14 ± 0.01 pmole/mg and 0.14 ± 0.01 ^a pmole/mg. Also, in assay [2] (mice), the “minimum core body temperature recorded” value was 30.32 ± 0.66 °C and the “time to maximal core body temperature reduction (Tmax)” value came to 58.00 ± 4.64 min. Besides, the locomotor activity result in the assay on locomotor activity (setting [7]) was “reduction of locomotor activity similar to that observed with administration of JWH-073”.
For the compound `CCCCn1cc(C(=O)c2cccc3ccccc23)c2ccc(O)cc21` [M3], the Ki at CB1Rs [3] (read-out: CB1R affinity (Ki), displacement of [3H]CP-55,940, mouse brain homogenates, n=4) amounted to 1280 ± 470 nM. At CB1Rs [1], the “intrinsic activity at CB1Rs” value is “partial agonist activity”. Also, the “[35S]GTPγS Binding” value on CB1Rs [1] (drug 1 μM) is 0.04 ± 0.00 pmol/mg; on CB1Rs [1] (setting [4]), 0.11 ± 0.02 pmole/mg and 0.11 ± 0.02 ^a, ^b pmole/mg. Moreover, at CB1Rs [1] (setting [6]), the “[35S]GTPγS Binding + O-2050 (1 μM)” value stood at 0.02 ± 0.01 pmol/mg.
As for `CCCCCn1cc(C(=O)c2cccc3ccccc23)c2ccccc21` [JWH-018, reference compound], on CB1Rs [1] (read-out: EC50 for G-protein activation, JWH-018 alone), the EC50 was 8 nM. Besides, the “maximal decrease in core body temperature to” value in assay [2] (setting [8]) was 30.28 +/− 0.71 °C. Moreover, in the assay on locomotor activity (JWH-018 3 mg/kg i.p. alone), the locomotor activity entry was “locomotor suppression”. Moreover, in the assay with analgesia (tail flick) (setting [8]), the “analgesia (tail flick assay)” value is recorded as “robust analgesia”. For the same compound, the catalepsy entry with catalepsy (setting [8]) is reported as “catalepsy”.

As a reminder, the Ki is a dissociation constant, usually derived from enzyme kinetics or from competition with a known ligand. One may read the EC50 as the concentration needed to bring the measured effect to its halfway point.
